Calls of active or inactive are those of the source. The rule behind the calls is not given here.
Experiments:
MCF7 = experiment: Growth inhibition of human MCF7 cells after 48 hrs; format: functional, cell-based; conditions: MCF7, 48 h
Tubulin [1] = experiment: Displacement of MTC from tubulin; format: protein-complex assay, Homo sapiens
Tubulin (Homo sapiens) = Tubulin (Homo sapiens) (UniProt P68371+Q9H4B7+P0DPH7+P68366+Q13509+Q71U36+P04350+Q3ZCM7+P07437+P68363+Q9BQE3+Q6PEY2+Q13885+Q9BVA1+Q9BUF5); experiment: Inhibition of [3H]colchicine binding to tubulin at 5 uM; format: protein-complex assay
Tubulin [2] = experiment: Inhibition of tubulin polymerization; format: protein-complex assay, Homo sapiens
Summary of the method: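 Tubulin at 10 µM in 0.8 M monosodium glutamate pH 6.6 with varying drug, preincubated 15 min at 30 °C, then chilled on ice. Assembly started with 0.4 mM GTP and followed as turbidity at 350 nm for 20 min at 30 °C. IC50 taken from the extent of assembly.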

HeLa [3] = experiment: Cell cycle arrest in HeLa cells assessed as accumulation at >4C phase at 10 uM after 24 hrs with furthur incubation in drug free medium for 24 hrs; format: functional, Homo sapiens
Summary of the method: (§1)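 HeLa cells in DMEM with 10% FCS, 37 °C, 5% CO2. Subconfluent cells trypsinized, seeded at 2.5 × 10⁵ cells/mL and exposed to 10 µM for 24 h (0.1% DMSO in parallel samples). Harvested either at once or after another 24 h in drug-free medium. Ethanol-fixed, stained with propidium iodide plus RNase A, ≥10 000 cells flow-analysed. Values are % of cells per phase; one typical experiment.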

HeLa [4] = experiment: Cell cycle arrest in HeLa cells assessed as accumulation of A0 sub-G1 DNA content at 10 uM after 24 hrs; format: functional, Homo sapiens; summary of the method: as §1
HeLa [5] = experiment: Cell cycle arrest in HeLa cells assessed as accumulation of A0 sub-G1 DNA content at 10 uM after 24 hrs with further incubation in drug free medium for 24 hrs; format: functional, Homo sapiens; summary of the method: as §1
HeLa [6] = experiment: Cell cycle arrets in HeLa cells assessed as accumulation at G1 phase at 10 uM for 24 hrs with further incubation in drug free medium for 24 hrs; format: functional, Homo sapiens; summary of the method: as §1
HeLa [7] = experiment: Cell cycle arrest in HeLa cells assessed as accumulation at S phase at 10 uM after 24 hrs; format: functional, Homo sapiens; summary of the method: as §1
HeLa [8] = experiment: Cell cycle arrest in HeLa cells assessed as accumulation at G2/M phase at 10 uM after 24 hrs with furthur incubation in drug free medium for 24 hrs; format: functional, Homo sapiens; summary of the method: as §1
HeLa [9] = experiment: Induction of apoptosis in HeLa cells assessed as PARP1 ceavage at 10 uM; format: functional, cell-based; conditions: Homo sapiens
Summary of the method: (§2)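 HeLa cells given 10 µM for 24 h, or 100 µM for 3 h followed by 24 h recovery. Total extracts from 2.5 × 10⁶ cells analysed by western blot with anti-PARP-1 mAb C-2-10 and an HRP anti-mouse secondary, ECL detection. PARP-1 proteolysis taken as the marker of caspase activation.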

HeLa [10] = experiment: Cell cycle arrest in HeLa cells assessed as accumulation at S phase at 10 uM after 24 hrs with further incubation in drug free medium for 24 hrs; format: functional, Homo sapiens; summary of the method: as §1
HeLa [11] = experiment: Cell cycle arrets in HeLa cells assessed as accumulation at G1 phase at 10 uM after 24 hrs; format: functional, Homo sapiens; summary of the method: as §1
HeLa [12] = experiment: Cell cycle arrest in HeLa cells assessed as accumulation at >4C phase at 10 uM after 24 hrs; format: functional, Homo sapiens; summary of the method: as §1
HeLa [13] = experiment: Cell cycle arrest in HeLa cells assessed as accumulation at G2/M phase at 10 uM after 24 hrs; format: functional, Homo sapiens; summary of the method: as §1
HeLa [14] = experiment: Induction of apoptosis in HeLa cells assessed as PARP1 ceavage at 100 uM; format: functional, cell-based; conditions: Homo sapiens; summary of the method: as §2

## COc1ccc2[nH]c(C)c(Sc3cc(OC)c(OC)c(OC)c3)c2c1
MCF7
  IC50: 18 nM
Tubulin [1]
  Ka: 6.38e+06 M⁻¹
Tubulin (Homo sapiens)
  inhibition: 69%
Tubulin [2]
  IC50: 3300 nM

## COc1cc(Sc2c[nH]c3ccc(F)cc23)cc(OC)c1OC
MCF7
  IC50: 160 nM
Tubulin (Homo sapiens)
  inhibition: 39%
Tubulin [2]
  IC50: 3300 nM

## COC(=O)c1[nH]c2ccc(Cl)cc2c1Sc1cc(OC)c(OC)c(OC)c1
Tubulin [1]
  Ka: 1.3e+06 M⁻¹

## COc1cc(Sc2c(C)[nH]c3ccccc23)cc(OC)c1OC
MCF7
  IC50: 46 nM
Tubulin [1]
  Ka: 5.5e+06 M⁻¹
Tubulin (Homo sapiens)
  inhibition: 61%
Tubulin [2]
  IC50: 6800 nM

## COc1cc(Sc2c[nH]c3ccc(OCCOCc4ccccc4)cc23)cc(OC)c1OC
MCF7
  IC50: 260 nM
Tubulin [2]
  IC50: > 40000 nM

## COc1cc(Sc2c(C)[nH]c3ccc(Cl)cc23)cc(OC)c1OC
MCF7
  IC50: 82 nM
Tubulin [1]
  Ka: 2.07e+06 M⁻¹
Tubulin (Homo sapiens)
  inhibition: 59%
Tubulin [2]
  IC50: 2700 nM

## COc1ccccc1Sc1c[nH]c2ccc(Cl)cc12
MCF7
  IC50: > 2500 nM
Tubulin [2]
  IC50: 11000 nM

## COc1cc(Sc2c[nH]c3ccc(C)cc23)cc(OC)c1OC
MCF7
  IC50: 16 nM
Tubulin [1]
  Ka: 1.96e+06 M⁻¹
Tubulin (Homo sapiens)
  inhibition: 56%
Tubulin [2]
  IC50: 2700 nM

## COc1cc(Sc2c[nH]c3ccc(Br)cc23)cc(OC)c1OC
HeLa [3]
  Activity: 26%
HeLa [4]
  Activity: 6.5%
MCF7
  IC50: 43 nM
Tubulin [1]
  Ka: 2.76e+06 M⁻¹
HeLa [5]
  Activity: 4.5%
HeLa [6]
  Activity: 3.5%
HeLa [7]
  Activity: 8.9%
Tubulin (Homo sapiens)
  inhibition: 65%
HeLa [8]
  Activity: 53.1%
HeLa [9]
  Activity: inactive
HeLa [10]
  Activity: 10.5%
HeLa [11]
  Activity: 1.8%
HeLa [12]
  Activity: 4.2%
Tubulin [2]
  IC50: 1600 nM
HeLa [13]
  Activity: 56.1%

## Cc1cc(C)cc(Sc2c[nH]c3ccc(Cl)cc23)c1
MCF7
  IC50: 1200 nM
Tubulin (Homo sapiens)
  inhibition: 33%
Tubulin [2]
  IC50: 9400 nM

## COc1cc(Sc2c[nH]c3ccc(Cl)cc23)cc(OC)c1OC
MCF7
  IC50: 77 nM
Tubulin [1]
  Ka: 810000 M⁻¹
Tubulin (Homo sapiens)
  inhibition: 51%
Tubulin [2]
  IC50: 2600 nM

## COc1ccc2[nH]cc(Sc3cc(OC)c(OC)c(OC)c3)c2c1
MCF7
  IC50: 22 nM
Tubulin [1]
  Ka: 3.05e+06 M⁻¹
Tubulin (Homo sapiens)
  inhibition: 61%
Tubulin [2]
  IC50: 4100 nM

## COc1cc(Sc2c[nH]c3ccc(N)cc23)cc(OC)c1OC
MCF7
  IC50: 260 nM
Tubulin [2]
  IC50: 13000 nM

## COc1ccc(/C=C\c2cc(OC)c(OC)c(OC)c2)cc1O [COMBRETASTATIN A4]
MCF7
  IC50: 17 nM

## COc1cc(Sc2c[nH]c3ccc(OC(C)C)cc23)cc(OC)c1OC
MCF7
  IC50: 1500 nM
Tubulin [2]
  IC50: 19000 nM

## COC(=O)c1[nH]c2ccccc2c1Sc1cc(OC)c(OC)c(OC)c1
Tubulin [1]
  Ka: 570000 M⁻¹

## COc1cc(Sc2c[nH]c3ccccc23)cc(OC)c1OC
MCF7
  IC50: 34 nM
Tubulin [1]
  Ka: 5.21e+06 M⁻¹
Tubulin (Homo sapiens)
  inhibition: 68%
Tubulin [2]
  IC50: 2600 nM

## CCOc1ccc2[nH]cc(Sc3cc(OC)c(OC)c(OC)c3)c2c1
MCF7
  IC50: 16 nM
Tubulin (Homo sapiens)
  inhibition: 76%
Tubulin [2]
  IC50: 2100 nM

## COc1cc(Sc2c[nH]c3ccc(O)cc23)cc(OC)c1OC
MCF7
  IC50: 190 nM
Tubulin (Homo sapiens)
  inhibition: 26%
Tubulin [2]
  IC50: 6300 nM

## COc1ccc(-c2ccc(OC)c(=O)cc2)c(OC)c1OC
Tubulin [1]
  Ka: 470000 M⁻¹

## COc1cc([C@@H]2c3cc4c(cc3[C@@H](O[C@@H]3O[C@@H]5CO[C@@H](C)O[C@H]5[C@H](O)[C@H]3O)[C@H]3COC(=O)[C@H]23)OCO4)cc(OC)c1O
HeLa [14]
  Activity: Active

## COc1cc(Sc2c[nH]c3ccc(OCCO)cc23)cc(OC)c1OC
MCF7
  IC50: 95 nM
Tubulin (Homo sapiens)
  inhibition: 31%
Tubulin [2]
  IC50: 6800 nM

## COc1cc(Sc2c[nH]c3ccc(I)cc23)cc(OC)c1OC
MCF7
  IC50: 68 nM
Tubulin [1]
  Ka: 2.31e+06 M⁻¹
Tubulin (Homo sapiens)
  inhibition: 61%
Tubulin [2]
  IC50: 2700 nM

## COc1cc(Sc2c[nH]c3ccc([N+](=O)[O-])cc23)cc(OC)c1OC
MCF7
  IC50: 560 nM
Tubulin [2]
  IC50: 16000 nM
